Screening data (PubChem)
An excerpt weighted towards active compounds, which were near 1.9% of everything screened.
SUMO1 PPI mod = modulators of SUMO1 protein-protein interactions, primary screen, biochemical, uHTS. Small ubiquitin-related modifier 1 (Homo sapiens), P63165. SUMO1 binding to a labelled peptide, TR-FRET, 1 h. inhibition, % at 20 µM. 0.33% of 360,000 active; in the data active = inhibition above about 37%
Target sequence (P63165 whole entry, looked up): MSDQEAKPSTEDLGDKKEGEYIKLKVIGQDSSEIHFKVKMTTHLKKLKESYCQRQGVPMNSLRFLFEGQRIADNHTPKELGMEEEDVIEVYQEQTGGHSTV
FAS-TE inh = FAS thioesterase domain inhibitors, primary screen, biochemical, fluorescence intensity, uHTS; recombinant FAS-TE, OMFH fluorogenic substrate, fluorescence endpoint; inhibition, % at 15 µM; 0.67% of 360,000 active; AID 602261, 2012;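 active = compounds whose normalised, plate-corrected inhibition of enzyme fluorescence in the single-dose primary screen is 50% or more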;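 also: 0% = DMSO with enzyme and 100% = substrate without enzyme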
LMPTP block = LMPTP phosphatase inhibitors, primary screen, biochemical, fluorescence intensity, uHTS; Low molecular weight phosphotyrosine protein phosphatase (Homo sapiens), P24666; recombinant LMPTP-A, OMFP fluorogenic substrate; inhibition, % at 20 µM; 0.22% of 360,000 active;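 active = compounds that cut the enzyme signal by at least half of the control window in the single-dose screen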;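 also: plate controls were DMSO wells with enzyme plus substrate for no effect and substrate without enzyme for full effect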
Target sequence (P24666 whole entry, looked up): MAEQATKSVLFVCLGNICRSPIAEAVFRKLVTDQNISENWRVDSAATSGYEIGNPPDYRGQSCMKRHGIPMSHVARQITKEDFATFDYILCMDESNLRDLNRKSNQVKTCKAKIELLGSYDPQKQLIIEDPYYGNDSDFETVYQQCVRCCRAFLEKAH
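Material: LMPTP-A; amount: 0.625 nM enzyme; doses: single 20 µM dose; times: reaction 50 min, room temperature, dark; technique: fluorescence intensity of OMFP turnover product; benchmarks: no-enzyme and uninhibited controls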
Scp1 inh = Scp-1 phosphatase inhibitors, primary screen, biochemical, colorimetric, uHTS; Carboxy-terminal domain RNA polymerase II polypeptide A small phosphatase 1 (Homo …; Recombinant Scp1, phosphopeptide, malachite green phosphate absorbance; inhibition, % at 20 µM; 0.88% of 340,000 active;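 active = inhibition above about 50% at 20 µM, limit read from the data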;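 also: plate controls were DMSO wells with enzyme for no effect and wells lacking enzyme for full effect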
Target sequence (Q9GZU7 76-261 limits assumed): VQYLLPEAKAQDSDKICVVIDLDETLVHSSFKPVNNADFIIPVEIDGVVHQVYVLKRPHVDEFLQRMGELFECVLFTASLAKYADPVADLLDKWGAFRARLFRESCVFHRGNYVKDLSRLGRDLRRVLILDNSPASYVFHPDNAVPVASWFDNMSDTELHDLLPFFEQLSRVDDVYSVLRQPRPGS
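System: SCP-1 catalytic domain; Reagent: Phospho 17-mer peptide substrate; Doses: one concentration, 20 µM, with 1.0% DMSO; Incubation: 45 min room-temperature reaction, 5 min colour, 30 min stabiliser; Signal: Phosphate-binding colour reagent, absorbance read at 630 nm.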
STEP inh = STEP phosphatase inhibitors, primary screen, biochemical, fluorescence intensity, uHTS. inhibition, % at 20 µM. Tyrosine-protein phosphatase non-receptor type 5 (Homo sapiens), P54829. recombinant STEP, OMFP fluorogenic substrate. 0.25% of 360,000 active;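 active = inhibition at 20 µM, scaled per plate between control wells, above about 37%, limit read from the data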;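 also: 0% = DMSO with enzyme and substrate and 100% = substrate only without enzyme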
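System: STEP (striatal-enriched tyrosine phosphatase) enzyme, cell-free; medium: Bis-Tris pH 6.0 buffer with DTT, detergent; dosing: 20 µM, 1% DMSO; times: reaction 20 min, ambient temperature; detection: fluorescence, 480/540 nm; read-out basis: normalized % inhibition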
Scp-1 conf = Scp-1 phosphatase inhibitors, retest, confirmation, biochemical, colorimetric, single concentration; 61% of 2,500 active; AID 540281, 2011; inhibition, % at 20 µM; recombinant SCP-1 catalytic domain, phosphate release, malachite green absorbance; shares compounds with Scp1 inh;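 also: plate controls were DMSO with enzyme for no effect and buffer wells lacking enzyme for full effect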
MG interference = colorimetric readout interference by compounds, confirmation, artefact control for Scp-1 inhibitor project, biochemical, single concentration; Colorimetric interference counterscreen, malachite green absorbance 630 nm; shares compounds with Scp1 inh; apparent inhibition (interference), % at 20 µM; 2,500 tested, under 10 active;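 also: compounds added after enzyme reaction finished so only phosphate colour detection is probed; plate controls were DMSO wells with completed Scp-1 reaction for no effect and substrate wells lacking enzyme for full effect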
Scp1 DSF = Scp-1 binding by thermal shift, confirmation, orthogonal assay for Scp-1 inhibitor project, biophysical, differential scanning fluorimetry; shares compounds with Scp1 inh; Recombinant SCP1, Sypro Orange thermal shift Tm; thermal shift relative to vanadate control, % at 40 µM; 25% of 1,500 active; AID 540329, 2011;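 active = substances whose mean melting-temperature shift, as a percentage of the reference inhibitor's shift, reaches about 5.3%, limit read from the data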;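 also: 0% = Tm of DMSO wells and 100% = Tm with sodium orthovanadate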
* hit, by the source's call; x = no result shown.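 The calls were made as follows, unless noted: active = inhibition of at least 30% at 20 µM; inactive = the rest.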

SMILES	SUMO1 PPI mod	FAS-TE inh	LMPTP block	Scp1 inh	STEP inh	Scp-1 conf	MG interference	Scp1 DSF
COc1ccc(S(=O)(=O)Nc2ccc3c(c2)C(=O)N([C@H](C)CO)C[C@H](C)[C@@H](CN(C)S(=O)(=O)c2ccc(OC)cc2)O3)cc1	2	3	-1	66*	1	14	2	x
CCOC(=O)c1c(C)cc2c(CO)n[nH]c(=O)c2c1C	6	-5	-2	x	-2	x	x	x
O=C(N/N=C/c1ccc(F)cc1)c1ccccc1	0	0	1	-5	2	x	x	x
COc1ccc(CNC(=O)CSc2nnc3c(n2)[nH]c2ccc(F)cc23)cc1	4	-5	12	62*	17	31*	-12	-2
COc1ccc(-c2noc(CCC(=O)N3CCN(c4ccccc4Br)CC3)n2)cc1	-3	19	4	54*	3	-12	-8	x
O=C(Oc1ccc(/C=N/NC(=O)c2ccccc2O)cc1)c1ccccc1	0	-6	3	82*	-1	70*	-5	-8
COc1ccc(C2Nc3ccccc3NC3=C2C(=O)CC(C)(C)C3)cc1O (configuration not stated)	-11	-4	-1	56*	1	-6	-20	x
COc1ccc(/C=N/N=C2/NC(=O)C(CC(=O)O)S2)cc1OCc1ccc(Cl)cc1 (configuration not stated)	11	-8	0	-9	2	x	x	x
O=C(O)c1c[nH]c2c([N+](=O)[O-])cccc2c1=O	-9	-9	3	83*	8	53*	-11	-12
CCOc1ccccc1N1CC(C(=O)Nc2cc(S(C)(=O)=O)ccc2Cl)CC1=O (configuration not stated)	2	-7	-2	-6	-1	x	x	x
O=C(COC(=O)C1CC2C=CC1C2)NCc1ccco1 (configuration not stated)	2	-2	4	71*	4	70*	-5	-3
O=C(Cc1nnc(NC(=O)c2ccccc2)s1)N/N=C/c1ccc(O)cc1	-13	-4	9	62*	26	49*	-8	5
O=C(O)C1CC(=O)N(c2ccc3c(c2)OCCO3)C1 (configuration not stated)	6	-9	2	75*	18	55*	-11	-14
COc1ccccc1C(=O)NNC(=O)C12CC3CC(CC(C3)C1)C2	4	-4	-1	-3	1	x	x	x
CCOC(=O)[C@]12CCCC=C1N(Cc1ccc(Cl)cc1Cl)C(=O)[C@H](CC(=O)NCc1cccc3ccccc13)C2	0	19	4	x	x	x	x	x
O=C(NCCc1c[nH]c2ccccc12)c1cc(Cl)c2c(c1)OCO2	7	10	3	52*	0	-3	-10	x
CCc1c(C)nc2cc(-c3cccc(Br)c3)[nH]n2c1=O	12	3	1	93*	22	62*	-12	-4
CCC(NC(=O)c1ccc([N+](=O)[O-])cc1[N+](=O)[O-])c1ccccc1 (configuration not stated)	-33	41	0	-2	0	x	x	x
O=C(NC(c1ccccc1)c1ccccc1)c1ccc(CO)cc1	0	6	1	-3	-2	x	x	x
